Activity calls are given as the source filed them. No cut-off for these calls is given here.
Assays:
Mus musculus [1] = experiment: Bronchodilatory activity in ICR mouse assessed as supression of methacholine-induced increase in airway resistance at 38 ug/kg administered intratracheally 1 hr prior to methacholine challenge; type: functional, organism-based
Procedure, shortened: (§1)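 Male ICR mice (4-6 weeks) given compound intratracheally in saline (1 ml/kg). 1 h later, anaesthetised with chloral hydrate (500 mg/kg), tracheotomised, and ventilated at 150 breaths/min, tidal volume 8.7 ml/kg, PEEP 2-3 cmH₂O. Challenged with nebulised methacholine (5 mg/ml), five 20 s exposures 40 s apart. Airway resistance measured after each challenge by snapshot technique. Mean ± SEM.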

Mus musculus [2] = experiment: Bronchodilatory activity in ICR mouse assessed as supression of methacholine-induced increase in airway resistance at 3.8 ug/kg administered intratracheally 1 hr prior to methacholine challenge; type: functional, organism-based; procedure, shortened: as §1
Mus musculus [3] = experiment: Antiinflammatory activity against ICR mouse assessed as inhibition of porcine pancreatic elastase-induced increase in leucocyte count in BALF at 7.5 to 38 ug/kg administered intratracheally 1 hr prior to porcine pancreatic elastase challenge measured after 6 hrs; type: functional, organism-based
Procedure, shortened: (§2)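 Male ICR mice (4-6 weeks), isoflurane-anaesthetised, dosed intratracheally in sterile saline (1 ml/kg) 1 h before intratracheal PPE (20 U/kg) or vehicle. BALF taken 6 h after PPE; total cells counted by hemocytometer, cytospin slides stained with Diff-Quik to get neutrophil fraction of total cells. Mean ± SEM; Tukey's test.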

Mus musculus [4] = experiment: Antiinflammatory activity against ICR mouse assessed as inhibition of porcine pancreatic elastase-induced increase in neutrophil count in BALF at 7.5 to 38 ug/kg administered intratracheally 1 hr prior to porcine pancreatic elastase challenge measured after 6 hrs; type: functional, organism-based; procedure, shortened: as §2
Mus musculus [5] = experiment: Antiinflammatory activity against ICR mouse assessed as inhibition of porcine pancreatic elastase-induced increase in TNF-alpha level at 7.5 to 38 ug/kg administered intratracheally 1 hr prior to porcine pancreatic elastase challenge measured after 6 hrs by ELISA; type: functional, organism-based
Procedure, shortened: (§3)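 Male ICR mice, 4-6 weeks old, under isoflurane anaesthesia, given each enantiomer or racemate intratracheally in sterile saline (1 ml/kg) by micropipette; 1 h later PPE (20 U/kg) or saline vehicle given the same way. BALF collected 6 h after PPE; TNF-α, MIP-2, MCP-1 and KC measured by ELISA. Mean ± SEM; Tukey's test.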

Mus musculus [6] = experiment: Antiinflammatory activity against ICR mouse assessed as inhibition of porcine pancreatic elastase-induced increase in MIP-2 level at 7.5 to 38 ug/kg administered intratracheally 1 hr prior to porcine pancreatic elastase challenge measured after 6 hrs by ELISA; type: functional, organism-based; procedure, shortened: as §3
Mus musculus [7] = experiment: Antiinflammatory activity against ICR mouse assessed as inhibition of porcine pancreatic elastase-induced increase in MCP-1 level at 7.5 to 38 ug/kg administered intratracheally 1 hr prior to porcine pancreatic elastase challenge measured after 6 hrs by ELISA; type: functional, organism-based; procedure, shortened: as §3
Mus musculus [8] = experiment: Antiinflammatory activity against ICR mouse assessed as inhibition of porcine pancreatic elastase-induced increase in KC level at 7.5 to 38 ug/kg administered intratracheally 1 hr prior to porcine pancreatic elastase challenge measured after 6 hrs by ELISA; type: functional, organism-based; procedure, shortened: as §3
Mus musculus [9] = experiment: Suppression of fecal pellet output in ICR mouse at 4.7 mg/kg administered intratracheally 1 hr prior to restraint stress measured for 1 hr relative to control; type: organism-based, Feces; parameters: dose 4.7 mg/kg, route endotracheal; conditions: in vivo, inhaled_or_intranasal
Procedure, shortened: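 Male ICR mice (4-6 weeks) dosed intratracheally in sterile saline (1 ml/kg) under isoflurane; vehicle controls received saline alone. One hour later each mouse was restrained individually in a 50 ml tube for 1 h, and fecal pellets excreted during restraint were counted. Mean ± SEM; Tukey's test.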

Mus musculus [10] = experiment: Increase in heart rate in ICR mouse at 940 to 4700 ug/kg administered intratracheally measure immediately post dosing relative to control; type: ADME, organism-based; conditions: in vivo, inhaled_or_intranasal
Procedure, shortened: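 Male ICR mice (4-6 weeks) given compound intratracheally in sterile saline (1 ml/kg) under isoflurane; anaesthetised with chloral hydrate (500 mg/kg), pulse-oximeter sensor attached to thigh after 20 min. Heart rate (beats per minute) recorded immediately after dosing; percentage change from baseline to peak calculated. Mean ± SEM; Tukey's test.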

[11] = Drug level in ICR mouse lung at 20 mg/kg administered intratracheally after 5 mins; type: ADME, organism-based; parameters: dose 20 mg/kg, route endotracheal; conditions: inhaled or intranasal, read-out: Drug uptake
Procedure, shortened: (§4)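 Male ICR mice (4-6 weeks) under isoflurane given the enantiomer in sterile saline (1 ml/kg) intratracheally by micropipette. Whole lungs taken at indicated times, homogenised in sterile PBS with 50 U/ml heparin, centrifuged; 300 µl aliquot ultrafiltered and filtrate analysed by chiral HPLC (Chiralpak IA; water with 0.1 M KPF6/acetonitrile 30:70, 1.0 mL/min). Level expressed as µg/lung; mean ± SEM, n = 3.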

[12] = Drug level in ICR mouse lung at 20 mg/kg administered intratracheally after 15 mins; type: ADME, organism-based; parameters: dose 20 mg/kg, route endotracheal; conditions: inhaled or intranasal, read-out: Drug uptake; procedure, shortened: as §4
[13] = Drug level in ICR mouse lung at 20 mg/kg administered intratracheally after 30 mins; type: ADME, organism-based; parameters: dose 20 mg/kg, route endotracheal; conditions: inhaled or intranasal, read-out: Drug uptake; procedure, shortened: as §4
Lung [14] = experiment: Drug level in ICR mouse lung treated intratracheally with 20 mg/kg (R)-Mepenzolate after 5 to 30 mins; type: ADME, organism-based; parameters: dose 20 mg/kg, route endotracheal; conditions: in vivo, inhaled_or_intranasal; procedure, shortened: as §4
Lung [15] = experiment: Drug level in ICR mouse lung treated intratracheally with 20 mg/kg (S)-Mepenzolate after 5 to 30 mins; type: ADME, organism-based; parameters: dose 20 mg/kg, route endotracheal; conditions: in vivo, inhaled_or_intranasal; procedure, shortened: as §4

Row | Structure (SMILES) | Activity (Mus musculus [1]) | Activity (Mus musculus [2]) | Activity (Mus musculus [3]) | Activity (Mus musculus [4]) | Activity (Mus musculus [5]) | Activity (Mus musculus [6]) | Activity (Mus musculus [7]) | Activity (Mus musculus [8]) | Activity (Mus musculus [9]) | Activity (Mus musculus [10]) | concentration at 5 min [11] [ng/mL] | concentration at 0.25 h [12] [ng/mL] | concentration at 0.5 h [13] [ng/mL] | Drug metabolism (Lung [14]) | Drug metabolism (Lung [15])
1 | C[N+]1(C)CCCC(OC(=O)C(O)(c2ccccc2)c2ccccc2)C1.[Br-] (racemic) [MEPENZOLATE BROMIDE] | Active | Active | Active | Active | Active | Active | Active | Active | Toxic | Toxic |  |  |  |  | 
2 | C[N+]1(C)CCC[C@H](OC(=O)C(O)(c2ccccc2)c2ccccc2)C1.[Br-] | Active | inactive | Active | Active | Active | Active | Active | Active | Non-toxic | Toxic | 36400 | 7600 | 6200 | metabolite_notdetected | 
3 | C[N+]1(C)CCC[C@@H](OC(=O)C(O)(c2ccccc2)c2ccccc2)C1.[Br-] | Active | Active | Active | Active | Active | Active | Active | Active | Toxic | Toxic | 44500 | 6300 | 5100 |  | metabolite_notdetected
